Consider 16 compounds from ChEMBL document CHEMBL3621122, “Synthesis of new indole-based bisphosphonates and evaluation of their chelating ability in PE/CA-PJ15 cells” (Eur J Med Chem, 2015).

The source made the active and inactive calls. The rule behind the calls is not given here.

For series [1], the species on record is Homo sapiens. As to the kind of experiment: Metal chelating activity in human PE/CA-PJ15 cells assessed as change in cytosolic Ca2+ concentration at 10 to 30 uM after 50 secs using Ca2+ free medium by FURA-2 AM probe-based spectrophotofluorometric analysis. The series is classed as functional, cell-based. A digest of the protocol: (§1)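 Cultured PE/CA-PJ15 cells loaded with FURA-2 AM for 60 min at 37 °C in the dark. Cells resuspended in HBSS pH 7.4, either Ca2+-free (0.1 mM EGTA) or with 1 mM Ca2+. Bisphosphonate added to 10 µM, then a second addition 150 s later to 30 µM. Ratio fluorescence read at ex 340/380 nm, em 510 nm, converted to [Ca2+]c. Δ[Ca2+]c (nM) taken 50 s after addition; mean of 10 experiments ± SEM.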

For series [2], the species on record is Homo sapiens. Kind of series: Metal chelating activity in human PE/CA-PJ15 cells assessed as decrease in extracellular Ca2+ concentration at 30 uM by FURA-2 AM probe-based spectrophotofluorometric analysis. In kind it is functional, cell-based. Also on record: scale not given: the % may be the effect or the level left. The method in brief:
(§2)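 Cell suspension was diluted into HBSS with 1 mM CaCl2 and lysed with 1% Triton X-100. Ca2+/Fura-2 fluorescence after lysis was set as 100%, and bisphosphonate (10–30 µM) was then added. The fluorescence drop was followed over time and read at 30 µM. Mean of 10 experiments ± SEM.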

Series [3] is filed under the species Homo sapiens. As to the kind of experiment: Metal chelating activity in human PE/CA-PJ15 cells assessed as change in cytosolic Ca2+ concentration at 10 to 30 uM after 50 secs using Ca2+ containing medium by FURA-2 AM probe-based spectrophotofluorometric analysis. In kind it is functional, cell-based. The method in brief:
as §1

Series [4] has as its system Liver microsome. As to the kind of experiment: Retention time of the compound in human liver microsomes at 5 uM preincubated for 5 mins followed by NADPH addition measured after 30 mins by LC/MS analysis. In kind it is ADME. As to conditions: 0.5 h. A digest of the protocol: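 Microsomal incubation: 0.5 mg protein/ml, 5 µM substrate final, pH 7.4 phosphate, 5 min preincubation at 37 °C, 1 mM NADPH, quenched at 0 and 30 min with cold acetonitrile. Supernatant run by HPLC-MS/MS on a C18 column (100 × 2.1 mm, 40 °C). Mobile phases were water/0.1% formic acid and acetonitrile/0.1% formic acid at 0.3 mL/min, gradient from 0% B.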

The species named for series [5] is Homo sapiens. As to the kind of experiment: Metal chelating activity in human PE/CA-PJ15 cells assessed as decrease in cytosolic Ca2+ concentration at 10 to 30 uM after 50 secs using Ca2+ free medium by FURA-2 AM probe-based spectrophotofluorometric analysis.
The test system of series [6] is Liver microsome. As to the kind of experiment: Drug metabolism in human liver microsomes assessed as radical of 3-allyl-5-fluoro-1H-indole formation by measuring remaining compound level at 5 uM preincubated for 5 mins followed by NADPH addition measured after 30 mins by LC/MS analysis. In kind it is ADME. Conditions: 0.5 h. A digest of the protocol:
(§3)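 Substrate at 5 µM final with human liver microsomes (0.5 mg protein/ml) in 100 mM potassium phosphate pH 7.4, preincubated 5 min at 37 °C with shaking; started with 1 mM NADPH. Stopped at 0 and 30 min with cold acetonitrile containing labetalol internal standard. Protein spun down; supernatant analysed by HPLC-MS/MS for parent remaining.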
A general note: Liver microsomes are a subcellular fraction often used to study metabolism.

The test system of series [7] is Liver microsome. Kind of series: Drug level in human liver microsomes treated with tetraethyl (3-(5-fluoroindol-3-yl)propane-1,1-diyl)bis(phosphonate) at 5 uM preincubated for 5 mins followed by NADPH addition measured after 30 mins by LC/MS analysis. As to conditions: 0.5 h. In kind it is ADME. The method in brief: (§4)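 Human liver microsomes (0.5 mg protein/ml) with substrate at 5 µM final in 100 mM potassium phosphate pH 7.4. Preincubated 5 min at 37 °C with shaking, then started with 1 mM NADPH. Stopped at 0 and 30 min with cold acetonitrile containing labetalol internal standard. Spun 12,000 g, 5 min, 4 °C; supernatant analysed by HPLC-MS/MS.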

Series [8] in a line: Lipophilicity, log P of the compound. The series is classed as physicochemical. As to conditions: octanol/water.
For series [9], the species on record is Homo sapiens. Kind of series: Metal chelating activity in human PE/CA-PJ15 cells assessed as change in cytosolic Ca2+ concentration at 60 uM after 50 secs using Ca2+ free medium by FURA-2 AM probe-based spectrophotofluorometric analysis. The series is classed as functional, cell-based.
Series [10] is filed under the species Homo sapiens. As to the kind of experiment: Increase in cytosolic Ca2+ concentration in human PE/CA-PJ15 cells after 50 secs using Ca2+ containing medium by FURA-2 AM probe-based spectrophotofluorometric analysis. In kind it is functional, cell-based. A digest of the protocol:
as §1

The species entered for series [11] is Homo sapiens. Kind of series: Metal chelating activity in human PE/CA-PJ15 cells assessed as change in cytosolic Ca2+ concentration at 60 uM after 50 secs using Ca2+ containing medium by FURA-2 AM probe-based spectrophotofluorometric analysis. The series is classed as functional, cell-based.
The subject of series [12] is Liver microsome. As to the kind of experiment: Drug level in human liver microsomes treated with tetraethyl (3-(indol-3-yl)propane-1,1-diyl)bis(phosphonate) at 5 uM preincubated for 5 mins followed by NADPH addition measured after 30 mins by LC/MS analysis. The series is classed as ADME. As to conditions: 0.5 h. The method in brief:
as §4

The species entered for series [13] is Homo sapiens. As to the kind of experiment: Metal chelating activity in human PE/CA-PJ15 cells assessed as decrease in extracellular Ca2+ concentration by FURA-2 AM probe-based spectrophotofluorometric analysis. The series is classed as functional, cell-based. The method in brief:
as §2

Series [14] has as its system Liver microsome. As to the kind of experiment: Drug metabolism in human liver microsomes assessed as radical of 3-allyl-1H-indole/3-methyl-1H-indole formation by measuring remaining compound level at 5 uM preincubated for 5 mins followed by NADPH addition measured after 30 mins by LC/MS analysis. Conditions: 0.5 h. The series is classed as ADME. The method in brief: as §3

The nature of series [15]: Drug level in presence of tetraethyl (3-(indol-3-yl)propane-1,1-diyl)bis(phosphonate). The series is classed as physicochemical. The method in brief: as §3

For the compound `CCOP(=O)(OCC)C(CCc1c[nH]c2ccc(F)cc12)P(=O)(OCC)OCC`, the result in [1], in [3] and in series [5] was Active. Moreover, the Activity in [2] is -34%. The compound further registered a Retention_time in series [4] of 8.365 min. Also, the Stability in series [6] was 20%.

For `[CH]=CCc1c[nH]c2ccc(F)cc12`, the Drug metabolism entry in [7] is given as “metabolite_detected”. In series [4], the Retention_time is given as 5.628 min.

For `NCCCC(O)(P(=O)(O)O)P(=O)(O)O`, the outcome in [1] and in series [3] was Active. Further, the Activity in series [2] was -7%.

As to `CCOP(=O)(OCC)C(CCc1c[nH]c2ccc(C(F)(F)F)cc12)P(=O)(OCC)OCC`, the result in [1] and in series [3] was Active. Also, the Activity in series [2] was -16.5%.

As a reminder, the logP is the decadic logarithm of the partition coefficient of the neutral form, usually between octanol and water. In the case of `NCCC(O)(P(=O)([O-])O)P(=O)([O-])O.[Na+].[Na+]`, the logP in [8] is given as -4.7.

`CCOP(=O)(OCC)C(CCc1c[nH]c2ccncc12)P(=O)(OCC)OCC`: the result in series [1] and in series [5] was inactive. The Activity was 36 nM in [9], -6% in series [2], “Dose-dependent effect” in series [10] and 67 nM in series [11].

In the case of `CCOP(=O)(OCC)C(CCc1c[nH]c2cc(C(F)(F)F)ccc12)P(=O)(OCC)OCC`, the result in series [1] and in series [3] was Active. Moreover, the Activity in series [2] is -5%.

Consider `[CH]=CCc1c[nH]c2ccccc12`, for which the Drug metabolism entry in series [12] is “metabolite_detected”. In [4], the Retention_time turned out to be 6.829 min.

Take `[CH2]c1c[nH]c2ccccc12`: the Drug metabolism result in [12] is listed as “metabolite_detected”. Moreover, in [4], the Retention_time turned out to be 5.183 min.

In the case of `CCOP(=O)(OCC)C(CCc1c[nH]c2ccccc12)P(=O)(OCC)OCC`, the outcome in series [1], in [3] and in series [5] was Active. Moreover, the figures for the Activity entry in [13] and in series [2] were “Dose-dependent effect” and -73%, respectively. In series [14], the Stability came out at 20%. Further, the Retention_time in series [4] is recorded as 8.142 min.

Consider `O=P(O)(O)C(CCc1c[nH]c2ccccc12)P(=O)(O)O`, for which, in [15], the Drug metabolism result was “metabolite_detected”.

For the compound `O=P(O)(O)C(Cl)(Cl)P(=O)(O)O` [CLODRONATE DISODIUM], the result in [1] and in [3] was Active. For the same compound, the Activity in series [2] is -12%. Also, the logP in series [8] (read-out: logP) was -2.4.

`CC(O)(P(=O)(O)O)P(=O)(O)O` [ETIDRONATE DISODIUM]: the logP in series [8] (read-out: logP) is -3.8.

As for `O=P(O)(O)C(CCc1c(C2Nc3ccccc3C2CCC(P(=O)(O)O)P(=O)(O)O)[nH]c2ccccc12)P(=O)(O)O` (stereo unspecified), the Drug metabolism entry in [15] is “metabolite_detected”.

On to `O=P([O-])(O)C(O)(Cc1cccnc1)P(=O)(O)O.[Na+]` [RISEDRONATE SODIUM], for which the logP in series [8] was -3.6.

With `CCOP(=O)(OCC)C(CCc1c[nH]c2cc(F)ccc12)P(=O)(OCC)OCC`, the outcome in series [1] and in [3] was Active. For the same compound, the Activity in series [2] was -18%.
